{"source": "ChEMBL document CHEMBL1255300", "about": "“Pharmacodynamics of the antibacterial effect and emergence of resistance to tomopenem, formerly RO4908463/CS-023, in an in vitro pharmacokinetic model of Staphylococcus aureus infection” (Antimicrob Agents Chemother, 2008)", "key": {"Staphylococcus aureus [1]": {"tested_on": "Staphylococcus aureus", "test": "Antibacterial activity against methicillin-resistant Staphylococcus aureus 33921 by 10% MH broth method", "type": "functional", "outline": "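MIC by CLSI broth dilution, or by broth dilution in 10% Mueller-Hinton broth at nondoubling dilutions.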"}, "Staphylococcus aureus [2]": {"tested_on": "Staphylococcus aureus", "test": "AUBKC (0 to 24 hrs) in methicillin-sensitive Staphylococcus aureus 5956 infected in in vitro pharmacokinetic model at 750 mg, iv every 8 hrs using 10^6 CFU/ml inoculum", "type": "functional"}, "Staphylococcus aureus [3]": {"tested_on": "Staphylococcus aureus", "test": "Antibacterial activity against methicillin-resistant Staphylococcus aureus 33829 infected in in vitro pharmacokinetic model assessed as time required to 99.9% killing at 1500 mg, iv every 8 hrs using 10^6 CFU/ml inoculum", "type": "functional", "outline": "(§1)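 Single-compartment dilutional in vitro PK model, 10% Mueller-Hinton broth, 37°C, stirred, dilution 132 ml/h. […] Inoculum 10^6 CFU/ml (added 45 min pre-dose) or 10^8 CFU/ml (run overnight). Viable counts by spiral plating, beta-lactamase neutralization, detection limit 10^2 CFU/ml. At least triplicate.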"}, "Staphylococcus aureus [4]": {"tested_on": "Staphylococcus aureus", "test": "Antibacterial activity against methicillin-resistant Staphylococcus aureus 33827 assessed as viable count at 2 times of MIC after 24 hrs using 10^6 CFU/ml inoculum", "type": "functional, organism-based"}, "Staphylococcus aureus [5]": {"tested_on": "Staphylococcus aureus", "test": "Antibacterial activity against methicillin-resistant Staphylococcus aureus 33829 infected in in vitro pharmacokinetic model assessed as reduction in viable count at 1500 mg, iv every 8 hrs measured after 48 hrs using 10^6 CFU/ml inoculum", "type": "functional", "outline": "as §1"}, "Staphylococcus aureus [6]": {"tested_on": "Staphylococcus aureus", "test": "Antibacterial activity against methicillin-resistant Staphylococcus aureus 33922 infected in in vitro pharmacokinetic model assessed as reduction in viable count at 1500 mg, iv every 8 hrs measured after 36 hrs using 10^8 CFU/ml inoculum", "type": "functional"}, "Staphylococcus aureus [7]": {"tested_on": "Staphylococcus aureus", "test": "Antibacterial activity against methicillin-resistant Staphylococcus aureus 33922 by 10% MH broth method", "type": "functional"}, "Staphylococcus aureus [8]": {"tested_on": "Staphylococcus aureus", "test": "Antibacterial activity against methicillin-resistant Staphylococcus aureus 33827 infected in in vitro pharmacokinetic model assessed as reduction in viable count at 750 mg, iv every 8 hrs measured after 12 hrs using 10^8 CFU/ml inoculum", "type": "functional", "outline": "as §1"}, "Staphylococcus aureus [9]": {"tested_on": "Staphylococcus aureus", "test": "Antibacterial activity against methicillin-resistant Staphylococcus aureus 33820 infected in in vitro pharmacokinetic model assessed as reduction in viable count at 750 mg, iv every 8 hrs measured after 24 hrs using 10^6 CFU/ml inoculum", "type": "functional", "outline": "(§2)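 Single-compartment dilutional in vitro PK model, 37°C, stirred, in 10% Mueller-Hinton broth. […] Inoculum 10^6 CFU/ml from a 24-h plate culture was added 45 min before dosing. Viable counts by spiral plating on nutrient agar with β-lactamase neutralization. Log change was taken from time 0; detection limit 10^2 CFU/ml; at least triplicate.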"}, "Staphylococcus aureus [10]": {"tested_on": "Staphylococcus aureus", "test": "Antibacterial activity against methicillin-resistant Staphylococcus aureus 33922 assessed as viable count at 4 times of MIC after 48 hrs using 10^6 CFU/ml inoculum", "type": "functional, organism-based"}, "Staphylococcus aureus [11]": {"tested_on": "Staphylococcus aureus", "test": "T>MIC for 4-log drop in count in methicillin-sensitive Staphylococcus aureus 5956 in in vitro pharmacokinetic model after 24 hrs using 10^8 CFU/ml inoculum", "type": "functional", "outline": "(§3)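 Dose-ranging: 7–13 simulated regimens per strain giving T>MIC of 0–100% (MIC from 10% MHB), at 106 or 10^8 CFU/ml as stated.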"}, "Staphylococcus aureus [12]": {"tested_on": "Staphylococcus aureus", "test": "T>MIC for 3-log drop in count in methicillin-resistant Staphylococcus aureus 33815 in in vitro pharmacokinetic model after 24 hrs using 10^8 CFU/ml inoculum", "type": "functional"}, "Staphylococcus aureus [13]": {"tested_on": "Staphylococcus aureus", "test": "Antibacterial activity against methicillin-resistant Staphylococcus aureus 33827 infected in in vitro pharmacokinetic model assessed as reduction in viable count at 750 mg, iv every 8 hrs measured after 36 hrs using 10^6 CFU/ml inoculum", "type": "functional", "outline": "as §1"}, "Staphylococcus aureus [14]": {"tested_on": "Staphylococcus aureus", "test": "Antibacterial activity against methicillin-resistant Staphylococcus aureus 33922 infected in in vitro pharmacokinetic model assessed as time required to 99% killing at 750 mg, iv every 8 hrs using 10^8 CFU/ml inoculum", "type": "functional"}, "Staphylococcus aureus [15]": {"tested_on": "Staphylococcus aureus", "test": "AUBKC (0 to 48 hrs) in methicillin-resistant Staphylococcus aureus 33815 infected in in vitro pharmacokinetic model at 1500 mg, iv every 8 hrs using 10^6 CFU/ml inoculum", "type": "functional", "outline": "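Single-compartment dilutional in vitro PK model at 37°C in 10% Mueller-Hinton broth, stirred, flow 132 ml/h. […] Inoculum 10^6 CFU/ml added 45 min before dosing, or 10^8 CFU/ml run overnight. Viable counts with β-lactamase neutralisation. AUBKC by log-linear trapezoidal rule, at least triplicate.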"}, "Staphylococcus aureus [16]": {"tested_on": "Staphylococcus aureus", "test": "Antibacterial activity against methicillin-sensitive Staphylococcus aureus 5956 assessed as viable count at 4 times of MIC after 48 hrs using 10^6 CFU/ml inoculum", "type": "functional, organism-based"}, "Staphylococcus aureus [17]": {"tested_on": "Staphylococcus aureus", "test": "T>MIC for 4-log drop in count in methicillin-sensitive Staphylococcus aureus 5956 in in vitro pharmacokinetic model after 24 hrs using 10^6 CFU/ml inoculum", "type": "functional", "outline": "as §3"}, "Staphylococcus aureus [18]": {"tested_on": "Staphylococcus aureus", "test": "Antibacterial activity against methicillin-resistant Staphylococcus aureus 33827 infected in in vitro pharmacokinetic model assessed as time required to 99% killing at 750 mg, iv every 8 hrs using 10^8 CFU/ml inoculum", "type": "functional", "outline": "as §1"}, "Staphylococcus aureus [19]": {"tested_on": "Staphylococcus aureus", "test": "Antibacterial activity against methicillin-resistant Staphylococcus aureus 33815 infected in in vitro pharmacokinetic model assessed as time required to 99% killing at 750 mg, iv every 8 hrs using 10^8 CFU/ml inoculum", "type": "functional", "outline": "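T99 and T99.9 were taken as the times for the count to fall 99% or 99.9% from time 0, using serial viable counts over 48 h. Inoculum was 10^8 CFU/ml, grown overnight in the model before dosing.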"}, "Staphylococcus aureus [20]": {"tested_on": "Staphylococcus aureus", "test": "Antibacterial activity against methicillin-resistant Staphylococcus aureus 33921 infected in in vitro pharmacokinetic model assessed as reduction in viable count at 750 mg, iv every 8 hrs measured after 24 hrs using 10^6 CFU/ml inoculum", "type": "functional"}, "Staphylococcus aureus [21]": {"tested_on": "Staphylococcus aureus", "test": "T>MIC for 1-log drop in count in methicillin-resistant Staphylococcus aureus 33827 in in vitro pharmacokinetic model after 24 hrs using 10^8 CFU/ml inoculum", "type": "functional"}, "Staphylococcus aureus [22]": {"tested_on": "Staphylococcus aureus", "test": "Antibacterial activity against methicillin-resistant Staphylococcus aureus 33815 infected in in vitro pharmacokinetic model assessed as reduction in viable count at 750 mg, iv every 8 hrs measured after 36 hrs using 10^8 CFU/ml inoculum", "type": "functional", "outline": "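PK model at 37°C in 10% MHB. […] A 0.5 McFarland suspension (1 ml) was added and the model run overnight to reach 10^8 CFU/ml before dosing. Counts were spiral-plated on nutrient agar with β-lactamase. Change in log CFU/ml was measured from time 0; at least triplicate.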"}, "Staphylococcus aureus [23]": {"tested_on": "Staphylococcus aureus", "test": "Antibacterial activity against methicillin-resistant Staphylococcus aureus 33815 infected in in vitro pharmacokinetic model assessed as reduction in viable count at 750 mg, iv every 8 hrs measured after 48 hrs using 10^6 CFU/ml inoculum", "type": "functional", "outline": "as §2"}, "Staphylococcus aureus [24]": {"tested_on": "Staphylococcus aureus", "test": "Antibacterial activity against methicillin-sensitive Staphylococcus aureus 5956 infected in in vitro pharmacokinetic model assessed as reduction in viable count at 750 mg, iv every 8 hrs measured after 12 hrs using 10^6 CFU/ml inoculum", "type": "functional"}, "Staphylococcus aureus [25]": {"tested_on": "Staphylococcus aureus", "test": "Antibacterial activity against methicillin-resistant Staphylococcus aureus 33815 in in vitro pharmacokinetic model assessed as viable count at 6 times of MIC", "type": "functional", "outline": "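Preexposure population analysis profile: model sample at time zero plated on nutrient agar with tomopenem at multiples of the MIC. Growth counted as log CFU/ml, detection limit 2 log10.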"}}, "note": "Active and inactive are the calls of the source. The rule behind the calls is not given here."}
{"smiles": "C[C@@H](O)[C@H]1C(=O)N2C(C(=O)O)=C(S[C@H]3C[C@@H](C(=O)N4CC[C@H](NC(=O)CNC(=N)N)C4)N(C)C3)[C@H](C)[C@H]12", "note": "[TOMOPENEM]", "values": [{"measurement": "MIC", "setting": "Staphylococcus aureus [1]", "value": 0.06, "unit": "µg/mL"}, {"measurement": "AUBC", "setting": "Staphylococcus aureus [2]", "value": 27.6, "unit": "log10CFU/ml.hr"}, {"measurement": "Time", "setting": "Staphylococcus aureus [3]", "value": 12, "unit": "h"}, {"measurement": "Activity", "setting": "Staphylococcus aureus [4]", "value": "inactive"}, {"measurement": "log10CFU/ml", "setting": "Staphylococcus aureus [5]", "value": 3.8}, {"measurement": "log10CFU/ml", "setting": "Staphylococcus aureus [6]", "value": 5.2}, {"measurement": "MIC", "setting": "Staphylococcus aureus [7]", "value": 0.25, "unit": "µg/mL"}, {"measurement": "log10CFU/ml", "setting": "Staphylococcus aureus [8]", "value": 3.8}, {"measurement": "log10CFU/ml", "setting": "Staphylococcus aureus [9]", "value": 4.2}, {"measurement": "Activity", "setting": "Staphylococcus aureus [10]", "value": "inactive"}, {"measurement": "fT>MIC", "setting": "Staphylococcus aureus [11]", "value": 20.1, "unit": "%"}, {"measurement": "fT>MIC", "setting": "Staphylococcus aureus [12]", "value": 3.3, "unit": "%"}, {"measurement": "log10CFU/ml", "setting": "Staphylococcus aureus [13]", "value": 3.7}, {"measurement": "Time", "setting": "Staphylococcus aureus [14]", "value": 12, "unit": "h"}, {"measurement": "AUBC", "setting": "Staphylococcus aureus [15]", "value": 12.5, "unit": "log10CFU/ml.hr"}, {"measurement": "Activity", "setting": "Staphylococcus aureus [16]", "value": "inactive"}, {"measurement": "fT>MIC", "setting": "Staphylococcus aureus [17]", "value": 12.8, "unit": "%"}, {"measurement": "Time", "setting": "Staphylococcus aureus [18]", "value": 12, "unit": "h"}, {"measurement": "Time", "setting": "Staphylococcus aureus [19]", "value": 16, "unit": "h"}, {"measurement": "log10CFU/ml", "setting": "Staphylococcus aureus [20]", "value": 4}, {"measurement": "fT>MIC", "setting": "Staphylococcus aureus [21]", "value": 19.5, "unit": "%"}, {"measurement": "log10CFU/ml", "setting": "Staphylococcus aureus [22]", "value": 5.5}, {"measurement": "log10CFU/ml", "setting": "Staphylococcus aureus [23]", "value": 4.2}, {"measurement": "log10CFU/ml", "setting": "Staphylococcus aureus [24]", "value": 4.1}, {"measurement": "log10CFU/ml", "setting": "Staphylococcus aureus [25]", "value": "<2"}]}
